According to article PMC9051311 (RSC Advances, 2020):
No end group written: not given here.

Key:
[1] = biological target: T1, ACE (E.C. 3.4.15.1) from the lungs of rabbits (Oryctolagus cuniculus, UniProt P12822); test: ACE inhibitory; type: biochemical, rabbit
T1 sequence (P12822 34-1310): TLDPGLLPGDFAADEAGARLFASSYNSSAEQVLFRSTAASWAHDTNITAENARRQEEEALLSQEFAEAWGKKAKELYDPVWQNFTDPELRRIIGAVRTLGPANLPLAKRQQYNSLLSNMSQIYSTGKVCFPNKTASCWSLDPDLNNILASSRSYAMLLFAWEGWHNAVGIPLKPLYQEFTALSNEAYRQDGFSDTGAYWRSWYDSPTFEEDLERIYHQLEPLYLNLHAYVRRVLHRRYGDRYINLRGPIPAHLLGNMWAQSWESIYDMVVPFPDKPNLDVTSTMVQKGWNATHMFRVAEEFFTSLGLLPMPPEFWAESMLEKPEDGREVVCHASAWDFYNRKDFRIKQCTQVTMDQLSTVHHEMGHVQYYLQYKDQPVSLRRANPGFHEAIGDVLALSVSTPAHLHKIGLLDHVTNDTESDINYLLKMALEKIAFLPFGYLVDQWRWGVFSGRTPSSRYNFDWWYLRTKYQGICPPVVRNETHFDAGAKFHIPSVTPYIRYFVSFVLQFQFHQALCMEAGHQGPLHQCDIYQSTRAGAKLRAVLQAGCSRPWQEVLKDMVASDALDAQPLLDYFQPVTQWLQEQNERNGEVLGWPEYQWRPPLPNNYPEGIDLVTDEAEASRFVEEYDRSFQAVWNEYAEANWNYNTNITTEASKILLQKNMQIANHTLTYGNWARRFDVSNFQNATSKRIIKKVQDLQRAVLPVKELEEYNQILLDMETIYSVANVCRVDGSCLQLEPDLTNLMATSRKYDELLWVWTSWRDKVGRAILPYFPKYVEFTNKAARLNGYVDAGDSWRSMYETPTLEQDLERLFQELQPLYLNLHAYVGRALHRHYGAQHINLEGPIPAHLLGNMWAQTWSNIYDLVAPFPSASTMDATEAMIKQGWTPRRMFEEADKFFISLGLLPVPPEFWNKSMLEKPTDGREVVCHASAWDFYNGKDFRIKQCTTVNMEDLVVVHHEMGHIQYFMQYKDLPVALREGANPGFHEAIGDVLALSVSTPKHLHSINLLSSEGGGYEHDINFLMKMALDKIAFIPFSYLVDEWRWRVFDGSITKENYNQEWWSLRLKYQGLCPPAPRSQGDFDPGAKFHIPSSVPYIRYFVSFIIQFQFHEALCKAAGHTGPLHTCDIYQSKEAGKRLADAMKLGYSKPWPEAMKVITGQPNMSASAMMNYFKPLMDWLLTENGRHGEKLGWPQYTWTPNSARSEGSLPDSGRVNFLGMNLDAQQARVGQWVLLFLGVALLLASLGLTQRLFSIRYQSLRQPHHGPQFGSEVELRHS
In short: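 Rabbit-lung ACE (solution at 25 mU mL−1) pre-incubated with sample for 10 min at 37 °C, then 30 min at 37 °C with HHL (10 mM solution in PBS). Stopped with 1 M HCl. Hippuric acid extracted into ethyl acetate, dried under vacuum, redissolved in water and read at A250 against a hippuric acid standard curve. Captopril positive control. % inhibition corrected for blanks; IC50 by non-linear regression; triplicate.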

[2] = Observed solubility of the peptide in water; type: physicochemical

Sequence	IC50 [1] [µM]	solubility [2] [µg/mL]
ETSGMKPTEL [ETSGMKPTEL, Glu–Thr–Ser–Gly–Met–Lys–Pro–Thr–Glu–Leu]	2.15 ± 0.016	–
ISSMGILVCL [ISSMGILVCL, Ile–Ser–Ser–Met–Gly–Ile–Leu–Val–Cys–Leu]	3.88 ± 0.004	≥ 5000
